In ChEMBL document CHEMBL4316661, “Securinega Alkaloids from the Twigs of Securinega suffruticosa and Their Biological Activities” (J Nat Prod, 2019) one finds IC50, viability and Activity data, which are given here for 17 compounds.

As a reminder, the IC50 is the midpoint of a concentration-inhibition curve.

Bounds are passed on as bounds.

The subject of one data set is SK-MEL-2. Briefly: Cytotoxicity against human SK-MEL-2 cells after 48 hrs by SRB assay. The format is cell-based. The conditions noted are these: SK-MEL-2, 48 h. A general note: Sulforhodamine B stains cellular protein and so reports cell mass.
Another data set deals with HCT-15. Briefly: Cytotoxicity against human HCT15 cells after 48 hrs by SRB assay. The format is cell-based. Particulars: HCT-15, 48 h.
The test system of data set [1] is BV-2. Put plainly: Antiinflammatory activity in mouse BV2 cells assessed as inhibition of LPS-induced nitrite production after 24 hrs by Griess assay. The format is functional, cell-based. The conditions noted are these: BV-2, 24 h. In short, it runs like this: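 LPS-activated murine microglial BV-2 cells. IC50 taken as the concentration (μM) giving 50% inhibition of NO production. Means of three independent experiments, as means ± SD.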
A general note: The Griess reaction detects nitrite, a stable product of nitric oxide.

The nature of data set [2]: (§1) Cytotoxicity against mouse BV2 cells assessed as cell viability at 20 uM after 24 hrs by MTT assay relative to control. The format is cell-based, BV-2. The conditions noted are these: BV2 cells, read-out: Activity. In a few lines:
(§2)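 BV-2 microglia exposed to 20 μM of each compound. Viability read by MTT and given as a percentage. Means ± SD of three independent experiments.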
A general note: Tetrazolium dyes change colour on reduction, which living cells bring about.

The subject of a further data set is A549. Briefly: Cytotoxicity against human A549 cells after 48 hrs by SRB assay. The format is cell-based. Particulars: A549, 48 h.
For another data set, the system named is SK-OV-3. Put plainly: Cytotoxicity against human SKOV3 cells after 48 hrs by SRB assay. Particulars: SK-OV-3, 48 h. The format is cell-based.
Data set [3] can be described thus: Cytotoxicity against rat C6 cells assessed as cell viability at 20 uM after 24 hrs by MTT assay relative to control. The format is cell-based. Particulars: read-out: Activity. In short, it runs like this: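 C6 cells treated with 20 μM of each compound. Viability determined by MTT assay and expressed as a percentage. Means ± SD of three independent experiments.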

The next data set relates to C6. Briefly: Neuroprotective activity in rat C6 cells assessed as NGF secretion at 20 uM after 24 hrs by ELISA relative to control. The format is functional. In a few lines: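 C6 cells given 20 μM of each compound for 24 h. NGF secreted into the C6-conditioned medium quantified by ELISA, as a percentage of the untreated control (set at 100%). Means ± SD of three independent experiments.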

The subject of data set [4] is BV-2. The data set is described as §1. The format is cell-based. Particulars: bv-2, 24 h, 20 µM. In short, it runs like this: as §2

Take `CO[C@H]1CCN2[C@@H]3C=CC4=CC(=O)O[C@]4(C3)[C@H]2C1`: the IC50 in the data set with SK-MEL-2 was > 10 µM; in the data set on HCT-15, > 10 µM; in the data set with BV-2 [1], 7.7 µM; in the data set on A549, > 10 µM; in the data set with SK-OV-3, > 10 µM. The viability at 24 h, 20 µM in data set [2] came to 108%.
On to `O=C1C=C2C=C[C@@H]3C[C@@]2(O1)[C@@H]1[C@H]2O[C@H]2CCN31`, for which the IC50 in the data set on SK-MEL-2 was > 10 µM; with HCT-15, > 10 µM; in the data set on BV-2 [1], 12.6 µM; in the data set with A549, > 10 µM; with SK-OV-3 it was > 10 µM. The viability at 24 h, 20 µM in data set [3] turned out to be 101%; in data set [2], 92.8%. Also, the Activity in the data set on C6 amounted to 145.3%.
For the compound `O=C1C=C2C=CCC[C@]2(c2ccccn2)O1`, the IC50 in the data set on SK-MEL-2, in the data set on HCT-15, in the data set on A549 and in the data set on SK-OV-3 was > 10 µM throughout.
With `O=C1C=C2C=C[C@@H]3C[C@@]2(O1)[C@@H]1CCC(=O)C(=O)N31`, the IC50 with SK-MEL-2, in the data set on HCT-15, in the data set with A549 and in the data set on SK-OV-3 was > 10 µM in each case. Also, in [3], the viability at 24 h, 20 µM is 101%. The Activity in the data set with C6 was 172.7%.
Consider `O=C1C=C2C=C[C@H]3C[C@@]2(O1)[C@@H]1C[C@@H](O)CCN1O3`, for which the IC50 in the data set with SK-MEL-2, with HCT-15, with A549 and with SK-OV-3 was > 10 µM each time.
For the compound `CO[C@H]1CCN2[C@@H]3C=CC4=CC(=O)O[C@]4(C3)[C@@H]2C1`, the IC50 in the data set with SK-MEL-2 was > 10 µM; in the data set on HCT-15 it was > 10 µM; in the data set on BV-2 [1] it was 31.5 µM; with A549, > 10 µM; in the data set with SK-OV-3, > 10 µM. In addition, the viability at 24 h, 20 µM in data set [2] was 88.7%.
As for `CO[C@H]1CCN2O[C@@H]3C=CC4=CC(=O)O[C@]4(C3)[C@@H]2C1` [SECURINEGA AMAMINE D], the IC50 with SK-MEL-2 was > 10 µM; in the data set with HCT-15 it was > 10 µM; with BV-2 [1] it was 23.9 µM; in the data set with A549 it was > 10 µM; in the data set on SK-OV-3, > 10 µM. In addition, the viability at 24 h, 20 µM in data set [2] came out at 86.5%.
`O=C1C=C2C=C[C@H](O)C[C@]2(c2ccccn2)O1`: the IC50 in the data set on SK-MEL-2, with HCT-15, in the data set with A549 and in the data set on SK-OV-3 was > 10 µM throughout.
Turning to `O=C1C=C2C=C[C@@H]3C[C@@]2(O1)[C@H]1CCCCN31` [SECURININE], the IC50 is > 10 µM in the data set with SK-MEL-2; > 10 µM in the data set on HCT-15; 1.1 µM with BV-2 [1]; > 10 µM in the data set on A549; > 10 µM in the data set with SK-OV-3. Besides, the viability at 24 h, 20 µM in data set [3] amounted to 102%; in data set [2] it was 101%. Besides, the Activity in the data set on C6 is listed as 141.1%.
With `CCCCC/C=C/C(=O)CCc1ccc(O)c(OC)c1` [SHOGAOL], the viability at 24 h, 20 µM in [3] came out at 112%. Further, in the data set with C6, the Activity is 138.7%.
For the compound `O=C1C=C2C=C[C@H](O)C[C@@H]2O1`, the IC50 with SK-MEL-2, in the data set on HCT-15, in the data set with A549 and with SK-OV-3 was > 10 µM each time.
`O=C1C=C2C=C[C@H]3C[C@]2(O1)[C@H]1CCCCN1O3`: the IC50 was > 10 µM with SK-MEL-2; > 10 µM in the data set on HCT-15; 12.1 µM in the data set on BV-2 [1]; > 10 µM with A549; > 10 µM in the data set with SK-OV-3. Further, the viability at 24 h, 20 µM in data set [2] stood at 96.7%.
`COc1cc([C@@H]2c3cc4c(cc3[C@@H](O[C@@H]3O[C@@H]5CO[C@@H](C)O[C@H]5[C@H](O)[C@H]3O)[C@H]3COC(=O)[C@H]23)OCO4)cc(OC)c1O` [ETOPOSIDE]: the IC50 was 0.3 µM in the data set on SK-MEL-2, 0.3 µM in the data set on HCT-15, 0.7 µM in the data set on A549 and 1.8 µM in the data set on SK-OV-3.
For the compound `CO[C@H]1CCN2O[C@H]3C=CC[C@@]4(OC(=O)C=C34)[C@@H]2C1`, the IC50 with SK-MEL-2, in the data set on HCT-15, with A549 and in the data set with SK-OV-3 was > 10 µM each time.
As to `CO[C@H]1CCN2O[C@]34C=C[C@H](O)C[C@]3(OC(=O)C4)[C@@H]2C1`, the IC50 with SK-MEL-2, in the data set on HCT-15, with A549 and in the data set on SK-OV-3 was > 10 µM each time.
As for `CNC(=N)NCCC[C@H](N)C(=O)O` [TILARGININE], in data set [2], the viability at 24 h, 20 µM amounted to 99.7%.
With `O=C1C=C2C=C[C@@H]3C[C@@]2(O1)[C@@]1(O)[C@H]2O[C@H]2CCN31`, the half-inhibitory concentration (IC50) was determined as 1.9 µM with SK-MEL-2, 1.5 µM in the data set on HCT-15, 6.8 µM with A549 and 3.4 µM in the data set with SK-OV-3. For the same compound, the Activity entry in the data set on BV-2 [4] is listed as “Toxic”.
